The text below walks through data of ChEMBL document CHEMBL1149148, “Synthesis and structure-activity relationships of novel 7-substituted 1,4-dihydro-4-oxo-1-(2-thiazolyl)-1,8-naphthyridine-3-carboxylic acids as antitumor agents. Part 2” (J Med Chem, 2004).

≈ marks a conversion by molar mass, not a printed value.

For one assay, the system named is HL-60. Put plainly: Cytotoxic activity against human tumor HL-60 leukemia cells. Format: functional, cell-based. The essentials:
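HL-60 cells grown in RPMI 1640 with 20% FBS. Seeded at (1-2) × 10⁴ cells/mL, preincubated 24 h, then exposed to a range of compound concentrations for 72 h at 37 °C in 5% CO₂. Read by MTT (5 mg/mL solution, 4 h), formazan dissolved in DMSO, absorbance 570 nm/690 nm. IC50 is the concentration giving 50% absorbance reduction vs control. Mean of at least two independent experiments.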

The next assay has as its system Hs746T. Put plainly: Cytotoxic activity against human tumor Hs 746.T stomach cells. Format: functional, cell-based. The essentials:
(§1)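 Hs746T and PANC-1 cells kept in Dulbecco's modified Eagle's medium with 10% FBS. Seeded at (1-2) × 10⁴ cells/mL, 24 h preincubation, then graded compound concentrations for 72 h at 37 °C in 5% CO₂. MTT (5 mg/mL solution) added for 4 h, formazan taken up in DMSO, read at 570/690 nm. IC50 is 50% absorbance reduction relative to control. At least two independent experiments averaged.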

In a further assay the test system is PANC-1. Put plainly: Cytotoxic activity against human tumor PANC-1 pancreas cells. Format: functional, cell-based. The essentials:
as §1

The test system of a further assay is SCaBER. Put plainly: Cytotoxic activity against human tumor SCaBER bladder cells. Format: functional, cell-based. The gist of the method: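 SCaBER cells maintained in EMEM with 10% FBS and nonessential amino acids. Seeded at (1-2) × 10⁴ cells/mL, 24 h preincubation, then 72 h compound exposure at various concentrations at 37 °C in 5% CO₂. MTT (5 mg/mL) for 4 h, then DMSO, read at 570/690 nm. IC50 is 50% absorbance drop vs control. At least two independent experiments averaged.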

The test system of a further assay is SBC-3. Put plainly: Cytotoxic activity against human tumor SBC-3 lung cells. Format: functional, cell-based. The essentials:
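SBC-3 cells cultured in RPMI 1640 plus 10% FBS. Plated at (1-2) × 10⁴ cells/mL, preincubated 24 h, then compound at various concentrations for 72 h at 37 °C in 5% CO₂. MTT solution (5 mg/mL) for 4 h, DMSO solubilization, absorbance 570 nm with 690 nm reference. IC50 is the dose halving absorbance vs control. Mean of at least two independent runs.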

The test system of another assay is SK-OV-3. Put plainly: Cytotoxic activity against human tumor SK-OV-3 ovary cells. Type of assay: functional, cell-based. To be noted: SK-OV-3, Female gonad. The gist of the method:
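SKOV3 cells grown in RPMI 1640 with 10% heat-inactivated FBS. Cells at (1-2) × 10⁴ cells/mL, preincubated 24 h, treated with graded concentrations for 72 h at 37 °C in 5% CO₂. MTT readout (5 mg/mL, 4 h), formazan in DMSO, absorbance 570 nm/690 nm. IC50 is the concentration for 50% absorbance reduction vs control. Mean of at least two independent experiments.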

Assay [1] has as its system Mus musculus. Put plainly: Ratio of median survival time of treated mice (T) to that of median survival time of controls (C) in mice infected with p388 cells (in vivo) at a dose of 50 mg/kg. Type of assay: functional. The gist of the method:
(§2)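 BDF1 mice implanted ip with 0.1 mL diluted ascites fluid carrying 10⁶ P388 leukemia cells. Dosing ip on days 1 and 5 after implantation. Test compounds were suspended in 0.4% CMC, and reference drugs were dissolved and diluted in distilled water. Seven mice per group. T/C (%) = median survival time of treated group / median survival time of control group × 100.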

Assay [2] relates to Mus musculus. Put plainly: Ratio of median survival time of treated mice (T) to that of median survival time of controls (C) in mice infected with p388 cells (in vivo) at a dose of 6.25 mg/kg. Type of assay: functional. The essentials:
as §2

The subject of assay [3] is Mus musculus. Put plainly: Ratio of median survival time of treated mice (T) to that of median survival time of controls (C) in mice infected with p388 cells (in vivo) at a dose of 0.78 mg/kg. Type of assay: functional. The essentials: as §2
Assay [4] concerns Mus musculus. Put plainly: Ratio of median survival time of treated mice (T) to that of median survival time of controls (C) in mice infected with p388 cells (in vivo) at a dose of 1.56 mg/kg. Type of assay: functional. The gist of the method: as §2
Assay [5] concerns Mus musculus. Put plainly: Ratio of median survival time of treated mice (T) to that of median survival time of controls (C) in mice infected with p388 cells (in vivo) at a dose of 12.5 mg/kg. Type of assay: functional. The essentials: as §2
Assay [6] relates to Mus musculus. Put plainly: Ratio of median survival time of treated mice (T) to that of median survival time of controls (C) in mice infected with p388 cells (in vivo) at a dose of 25 mg/kg. Format: functional. The gist of the method: as §2
In assay [7] the test system is Mus musculus. Put plainly: Ratio of median survival time of treated mice (T) to that of median survival time of controls (C) in mice infected with p388 cells (in vivo) at a dose of 3.13 mg/kg. Format: functional. The essentials:
as §2

One may read the IC50 as the concentration that inhibits the measured activity by half. Regarding `CN[C@H]1CN(c2ccc3c(=O)c(C(=O)O)cn(-c4nccs4)c3n2)C[C@@H]1OC` [VOSAROXIN], the IC50 is 0.0498 µg/mL (≈ 0.124 µM) in the assay on HL-60; 0.194 µg/mL (≈ 0.483 µM) in the assay with Hs746T; 0.388 µg/mL (≈ 0.967 µM) in the assay on PANC-1; 0.121 µg/mL (≈ 0.301 µM) in the assay on SCaBER; 0.0319 µg/mL (≈ 0.0795 µM) with SBC-3; 0.266 µg/mL (≈ 0.663 µM) in the assay with SK-OV-3.

The T/C is the result in the treated group divided by that in the control group, in per cent. Take `COc1cc([C@@H]2c3cc4c(cc3[C@@H](O[C@@H]3O[C@@H]5CO[C@@H](C)O[C@H]5[C@H](O)[C@H]3O)[C@H]3COC(=O)[C@H]23)OCO4)cc(OC)c1O` [ETOPOSIDE]: the IC50 in the assay on HL-60 turned out to be 0.15 µg/mL (≈ 0.255 µM); in the assay on Hs746T, 3.29 µg/mL (≈ 5.59 µM); with PANC-1, 1.6 µg/mL (≈ 2.72 µM); in the assay on SCaBER, 0.276 µg/mL (≈ 0.469 µM); in the assay on SBC-3 it was 0.0676 µg/mL (≈ 0.115 µM); with SK-OV-3, 1.06 µg/mL (≈ 1.8 µM). The T/C is reported as more than 375% with Mus musculus [1]; 200% in the assay on Mus musculus [2]; 138% with Mus musculus [3]; 150% with Mus musculus [4]; 250% with Mus musculus [5]; more than 375% with Mus musculus [6]. For the same compound, in the assay on Mus musculus [7], the T/C worked out at 175%.
